Measured values taken from ChEMBL document CHEMBL1123098, “Activity of platinum(II) intercalating agents against murine leukemia L1210” (J Med Chem, 1985).

Tests used:
[1] = tested on: L1210; experiment: Growth inhibition of L1210 murine leukemia cells determined in culture; assay type: functional, cell-based, Mus musculus
In short: (§1)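 L1210 cells were grown in Minimum Essential Medium with 15% fetal calf serum, 2 mM glutamine and gentamycin, at 37 °C without agitation under 5% O2-10% CO2. Drug was diluted in sterile water and added to 5 × 10^4 cells/mL, with water-only controls. Exposure was continuous for 48 h, or in some cases a 2-h pulse followed by 48-h incubation. Cells were Coulter-counted and growth as % of control was plotted against concentration. IC50 is the mean of at least two determinations.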

[2] = tested on: L1210; experiment: Growth inhibition of L1210 leukemia was determined in culture; assay type: functional, cell-based, Mus musculus; in short: as §1

| Substance | IC50 [1] | IC50 [2] |
| --- | --- | --- |
| (2-methyloxyThiophenolato)(2,2':6',2''-terpyridine)platinum (II) Chloride Trihydrate | 10 µM | – |
| (1,4-Diamino-butane)(3,4,7,8-tetramethyl-1,10-phenanthroline)platinum (II) dichloride | 50 µM | – |
| (1,3-Diamine-2-hydroxypropane) ([2,2']Bipyridinyl)platinum (II) dichloride | 43 µM | – |
| (1,4-Diaminobutane)(1,10-phenanthroline)-platinum (II) dichloride Monohydrate | 110 µM | – |
| (Thiophenolato)(2,2':6',2''-terpyridine)platinum (II) Chloride Monohydrate | – | 6 µM |
| DICHLORODIPHENYLPLATINUM TRIHYDRATE | 23 µM | – |
| (4-AmmonioThiophenolato)(2,2':6',2''-terpyridine)platinum (II) dichloride Dihydrate | 32 µM | – |
| (Ethylenediamine) ([2,2']Bipyridinyl)platinum (II) dichloride Dihydrate | 33 µM | – |
| (1,4-Diaminebutane) ([2,2']Bipyridinyl)platinum (II) dichloride | > 500 µM | – |
| (2,2':6',2''-terpyridine)platinum (II) dichloride Trihydrate | 450 µM | – |
| (1,3-Diaminopropane)(1,10-phenanthroline)-platinum (II) dichloride Dihydrate | 14 µM | – |
| (4-methylThiophenolato)(2,2':6',2''-terpyridine)platinum (II) Chloride Dihydrate | 12 µM | – |

The remaining substances from weak to strong by IC50 [1], led by results:

| IC50 [1] | IC50 [2] | Substance |
| --- | --- | --- |
| 9 µM | – | (4-BromoThiophenolato)(2,2':6',2''-terpyridine)platinum (II) Chloride Dihydrate |
| 9 µM | – | (4-methyloxyThiophenolato)(2,2':6',2''-terpyridine)platinum (II) Chloride Trihydrate |
| 9 µM | – | (1,3-Diaminepropane) ([2,2']Bipyridinyl)platinum (II) dichloride Pentahydrate |
| 9 µM | – | (4-ChloroThiophenolato)(2,2':6',2''-terpyridine)platinum (II)DiChloro Trihydrate |
| 5 µM | – | (1,3-Diamino-2-hydroxypropane)(3,4,7,8-tetramethyl-1,10-phenanthroline)platinum (II) dichloride Dihydrate |
| 5 µM | – | (1-Thionaphthalato) (2,2':6',2''-terpyridine)platinum (II) dichloride Dihydrate |
| 2 µM | – | (Ethylenediamine)(1,10-phenanthroline)-platinum (II) dichloride Dihydrate |
| 1 µM | – | (1,3-Diaminopropane)(1,10-phenanthroline)-platinum (II) dichloride Monohydrate |
| 0.7 µM | – | (Ethylenediamine)3,4,7,8-tetramethyl-1,10-phenanthroline)platinum (II) dichloride Dihydrate Dihydrate |
